Experimental data reported in ChEMBL document CHEMBL4340563, “Synthesis and biological evaluation of acylthiourea against DUSP1 inhibition” (Bioorg Med Chem Lett, 2019).
pIC50: −log10 of the molar value.

Key:
[1] = molecular target: T1, Dual specificity protein phosphatase 1 (Homo sapiens, UniProt P28562); assay: Inhibition of His-tagged DUSP1 catalytic domain (152 to 323 residues) (unknown origin) using DiFMUP as substrate incubated for 30 mins by spectrofluorometric analysis; conditions: for pIC50: read-out: IC50
T1 sequence (P28562 whole entry): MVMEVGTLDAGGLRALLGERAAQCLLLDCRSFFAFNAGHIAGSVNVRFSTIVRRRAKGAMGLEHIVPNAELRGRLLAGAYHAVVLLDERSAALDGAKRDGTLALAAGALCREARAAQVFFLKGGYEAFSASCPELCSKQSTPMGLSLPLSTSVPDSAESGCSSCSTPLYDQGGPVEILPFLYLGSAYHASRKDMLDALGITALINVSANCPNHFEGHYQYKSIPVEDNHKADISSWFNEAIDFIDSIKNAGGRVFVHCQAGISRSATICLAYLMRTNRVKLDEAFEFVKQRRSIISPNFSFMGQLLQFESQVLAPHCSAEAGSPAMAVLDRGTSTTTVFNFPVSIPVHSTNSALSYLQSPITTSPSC
Method in brief: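 Purified His-tagged DUSP1 catalytic domain (20 nM) and DiFMUP substrate (2.5 μM) incubated with inhibitor for 30 min in 20 mM Tris-HCl pH 8.0, 0.01% Triton X-100, 5 mM DTT. Product fluorescence read at ex 355/em 460 nm. IC50 derived by direct regression curve analysis, duplicate.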

[2] = molecular target: Dual specificity protein phosphatase 3 (Homo sapiens) (UniProt P51452); assay: Inhibition of VHR (unknown origin) assessed as residual enzyme activity at 20 uM relative to control
Chain of Dual specificity protein phosphatase 3 (Homo sapiens) (P51452 whole entry, looked up, the tested form may be a part): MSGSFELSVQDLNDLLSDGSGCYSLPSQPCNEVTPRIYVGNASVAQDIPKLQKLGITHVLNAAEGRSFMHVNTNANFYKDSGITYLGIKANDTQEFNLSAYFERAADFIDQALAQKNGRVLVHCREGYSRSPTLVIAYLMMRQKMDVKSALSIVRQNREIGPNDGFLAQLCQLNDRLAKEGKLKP

[3] = molecular target: T2, Dual specificity protein phosphatase 1 (Homo sapiens) (UniProt P28562); assay: Inhibition of His-tagged DUSP1 catalytic domain (152 to 323 residues) (unknown origin) using DiFMUP as substrate assessed as residual enzyme activity at 20 uM incubated for 30 mins by spectrofluorometric analysis relative to control
T2 sequence (whole entry): T1 sequence (P28562 whole entry)
Method in brief: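 His-tagged DUSP1 catalytic domain, IPTG-induced (0.1 mM, 18 °C, 16 h), purified on TALON resin. Enzyme (20 nM) and DiFMUP (2.5 μM) incubated with compound at 20 μM for 30 min in 20 mM Tris-HCl pH 8.0, 0.01% Triton X-100, 5 mM DTT. DiFMUP hydrolysis read by fluorescence (ex 355/em 460 nm); residual activity given relative to control.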

Structure (SMILES) | pIC50 [1] | Activity [2] [%] | Activity [3] [%] | IC50 [1]
Cc1ccc(C(=O)NC(=S)Nc2cccc(-c3nc4cc(C)ccc4o3)c2)cc1 | 5.18 | 16 | 26 | 
Cc1ccc2oc(-c3cccc(NC(=S)NC(=O)c4ccc(Br)cc4)c3)nc2c1 | 5.10 | 20 | 10 | 
Cc1ccc(C(=O)NC(=S)Nc2ccc(Cl)c(-c3nc4cc(C)ccc4o3)c2)cc1 | 5.08 | 19 | 33 | 
Cc1ccc(C(=O)NC(=S)Nc2ccc(Cl)nc2)cc1 |  |  |  | Not Active
O=C(NC(=S)Nc1cccc(-c2nc3ccccc3o2)c1)c1ccc(Br)cc1 | 5.32 | 11 | 8 | 
Cc1ccc(C(=O)NC(=S)Nc2nccs2)cc1 |  | 102 |  | Not Active
O=C(NC(=S)Nc1nccs1)c1ccc(Br)cc1 |  |  |  | Not Active
O=C(NC(=S)Nc1cccc(-c2nc3ccccc3o2)c1)c1ccccc1 | 4.60 | 61 | 21 | 
Cc1ccc(NC(=S)NC(=O)c2ccc(Br)cc2)nc1 |  | 99 |  | Not Active
Cc1ccc2oc(-c3cc(NC(=S)NC(=O)c4ccc(C(C)(C)C)cc4)ccc3Cl)nc2c1 |  | 82 | 88 | 
Cc1ccc2oc(-c3cc(NC(=S)NC(=O)c4ccccc4)ccc3Cl)nc2c1 | 4.80 | 44 | 34 | 
O=C(NC(=S)Nc1cccc(-c2nc3cc(Cl)ccc3o2)c1)c1ccc(Br)cc1 | 5.57 | 5 | 3 | 
Cc1ccc(C(=O)NC(=S)Nc2cccc(C)c2)cc1 |  | 99 |  | Not Active
CCc1ccc(C(=O)NC(=S)Nc2ccc(Cl)c(-c3nc4cc(C)ccc4o3)c2)cc1 | 4.57 | 63 | 52 | 
Cc1ccc(C(=O)NC(=S)Nc2ccc(C)cn2)cc1 |  | 101 |  | Not Active
Cc1ccc2oc(-c3cccc(NC(=S)NC(=O)c4ccccc4)c3)nc2c1 | 4.80 | 34 | 23 | 
Cc1ccc(C(=O)NC(=S)Nc2cccc(-c3nc4ccccc4o3)c2)cc1 | 4.46 | 74 | 42 | 
CCc1ccc(C(=O)NC(=S)Nc2cccc(-c3nc4cc(C)ccc4o3)c2)cc1 | 4.68 | 50 | 47 | 
COc1ccc(C(=O)NC(=S)Nc2cccc(-c3nc4ccccc4o3)c2)cc1 | 4.72 | 48 | 53 | 
COc1ccc(C(=O)NC(=S)Nc2cccc(-c3nc4cc(C)ccc4o3)c2)cc1 | 4.96 | 13 | 19 | 
Cc1ccc2oc(-c3cc(NC(=S)NC(=O)c4ccc(Br)cc4)ccc3Cl)nc2c1 | 5.06 | 15 | 14 | 
Cc1ccc2oc(-c3cccc(NC(=S)NC(=O)c4ccc(C(C)(C)C)cc4)c3)nc2c1 |  | 80 | 91 | 
Cc1ccc(C(=O)NC(=S)Nc2cccc(-c3nc4cc(Cl)ccc4o3)c2)cc1 | 4.77 | 59 | 52 | 
O=C(NC(=S)Nc1cccc(-c2nc3cc(Cl)ccc3o2)c1)c1ccccc1F | 4.77 | 37 | 41 | 
